The whole screen tested about 330,000 compounds, of which about 2,400 (0.73%) were called active. How the source made its calls: active means inhibition of at least 40% at 20 µM; inactive means the rest. The sample as a whole holds a higher share of actives than the screen did.
Each compound was assayed against Apoptotic protease-activating factor 1 (Homo sapiens) (UniProt O14727) (assay: inhibitors of human Apaf-1 apoptosome, primary screen, biochemical, DEVD-Rh110 fluorescence, uHTS (AID 489030;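 further: plate controls were DMSO wells for no effect and DEVD-CHO caspase inhibitor wells for full effect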)). Conditions: reconstituted apoptosome caspase-3 activity, at 20 µM, hits give high values.
Chain of Apoptotic protease-activating factor 1 (Homo sapiens) (O14727 whole entry, looked up): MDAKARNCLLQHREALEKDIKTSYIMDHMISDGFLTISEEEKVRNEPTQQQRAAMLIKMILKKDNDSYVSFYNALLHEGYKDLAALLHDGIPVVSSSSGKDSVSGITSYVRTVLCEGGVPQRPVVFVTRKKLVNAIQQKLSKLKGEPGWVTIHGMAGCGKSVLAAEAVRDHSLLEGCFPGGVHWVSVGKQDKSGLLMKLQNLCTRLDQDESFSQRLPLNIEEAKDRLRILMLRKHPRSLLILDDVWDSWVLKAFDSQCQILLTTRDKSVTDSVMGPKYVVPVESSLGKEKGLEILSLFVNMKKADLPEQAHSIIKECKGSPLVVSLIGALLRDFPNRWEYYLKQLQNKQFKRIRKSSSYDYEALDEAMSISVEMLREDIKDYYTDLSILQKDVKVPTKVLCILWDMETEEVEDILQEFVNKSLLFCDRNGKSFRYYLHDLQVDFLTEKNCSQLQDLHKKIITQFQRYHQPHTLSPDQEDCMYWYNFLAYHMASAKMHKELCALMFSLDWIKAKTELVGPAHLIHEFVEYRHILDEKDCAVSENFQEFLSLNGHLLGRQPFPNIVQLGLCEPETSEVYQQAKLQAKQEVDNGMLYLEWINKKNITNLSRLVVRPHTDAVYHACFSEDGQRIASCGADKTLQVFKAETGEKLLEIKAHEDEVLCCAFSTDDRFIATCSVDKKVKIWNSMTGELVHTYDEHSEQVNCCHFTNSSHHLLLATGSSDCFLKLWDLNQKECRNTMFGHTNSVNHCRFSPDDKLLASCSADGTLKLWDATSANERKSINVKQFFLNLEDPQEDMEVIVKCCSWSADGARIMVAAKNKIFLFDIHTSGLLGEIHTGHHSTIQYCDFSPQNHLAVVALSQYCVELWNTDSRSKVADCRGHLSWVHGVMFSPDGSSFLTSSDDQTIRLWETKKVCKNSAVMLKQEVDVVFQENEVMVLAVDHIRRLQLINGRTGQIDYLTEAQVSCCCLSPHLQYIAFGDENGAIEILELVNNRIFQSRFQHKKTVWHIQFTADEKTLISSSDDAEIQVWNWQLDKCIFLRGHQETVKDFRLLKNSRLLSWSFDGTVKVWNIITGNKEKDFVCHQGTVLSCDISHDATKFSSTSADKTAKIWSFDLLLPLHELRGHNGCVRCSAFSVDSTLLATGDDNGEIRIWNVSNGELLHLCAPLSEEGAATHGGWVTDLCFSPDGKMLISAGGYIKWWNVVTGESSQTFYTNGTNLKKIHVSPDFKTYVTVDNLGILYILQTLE
Outline: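 Material: reconstituted apoptosome with Apaf-1, cytochrome c, caspase-9, procaspase-3, dATP / Buffer or medium: pH 7.5 Hepes buffer with CHAPS, BSA, DTT / Also added: cytochrome c with DEVD-Rh110 / Schedule: compound with Apaf-1, dATP, procaspase-3 30 min, then 50 min reaction, room temperature / Technique: rhodamine 110 fluorescence at Ex 480/Em 540 nm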
With `CCCN1CCn2c3c(c4cc(Br)ccc42)CCCC31` (centres undefined) the inhibition was 12.8% (inactive).
`CC1=NN(c2ccc(Cl)c(C(=O)O)c2)C(=O)/C1=C/c1ccc(-c2ccccc2[N+](=O)[O-])o1` was tested, and the inhibition was 42.9% (active).
In the case of `COC(=O)c1ccc(COC(=O)C2CCN(S(=O)(=O)c3c(Cl)cccc3Cl)CC2)o1`, the inhibition is reported as 0.83% (inactive).
For `Nc1ccc2nn(-c3ccc(Cl)cc3)nc2c1`, the inhibition was 83.8% (active).
In the case of `Cc1cc2oc(=O)cc(CN3CCN(Cc4ccccc4)CC3)c2cc1C`, the inhibition is reported as 17.9% (inactive).
For `COc1cnc(SCc2ccc(Cl)c(Cl)c2)nc1Cl`, the inhibition was 0.38% (inactive).
`CCN1C(=S)N[C@@H](CCc2ccccc2)[C@H](C(=O)OC)[C@H]1C` was tested, and the inhibition was -4.74% (inactive).
`Cc1c(CCC(=O)O)c(=O)oc2cc3occ(-c4ccccc4)c3cc12` was tested, and the inhibition was -15.7% (inactive).
`CN(C(=O)CCNC(=O)Cn1ccc2ccccc2c1=O)c1ccc(Br)cc1` was tested, and the inhibition was 3.8% (inactive).
`O=C(NC1CCCCC1)c1ccc(-c2ccc(Cl)cc2)o1` was tested, and the inhibition was 15% (inactive).
For `O=C(COc1ccc(S(=O)(=O)NCCc2ccccc2)cc1)N1CCCC1`, the inhibition was -10.1% (inactive).
With `COC(=O)c1ccc(NC(=O)c2cc3c(CO)cnc(C)c3oc2=Nc2cccc(C(N)=O)c2)cc1` the inhibition was -28.9% (inactive).
With `Cc1ccc(C)c2c1cc(C)c1nnc(SCC(=O)Nc3cccc(C(=O)O)c3)n12` the inhibition was -9.82% (inactive).
`CN1CCN(CCCNC(=O)c2ccc(/C=C3\Oc4ccccc4N(Cc4ccc(Cl)cc4)C3=O)cc2)CC1` was tested, and the inhibition was 56.6% (active).
`O=C(COC(=O)c1ccc(O)cc1O)NNC(=O)c1cccs1` was tested, and the inhibition was -6.93% (inactive).
For `Cc1cc2oc3ccc(NCCC4CCCN4C)cc3c(=O)c2cc1C` (centres undefined), the inhibition was 46.9% (active).
In the case of `CC1CC(=O)Nc2ccccc2N1S(=O)(=O)c1cccs1` (centres undefined), the inhibition is reported as -4.75% (inactive).
`CC(C)[C@@H](NC(=O)OC(C)(C)C)C(=O)NCC1CCC(C(=O)N[C@@H](Cc2ccccc2)C(=O)O)CC1` (some centres undefined) was tested, and the inhibition was 2.34% (inactive).
For `CCCCn1c(N)c(N(CCC(C)C)C(=O)c2ccc([N+](=O)[O-])o2)c(=O)[nH]c1=O`, the inhibition was 5.92% (inactive).
For `Oc1ccc(/C=N/N(Cc2ccccc2)c2ccccc2)cc1`, the inhibition was 8.85% (inactive).
`COC(=O)[C@@H]1C[C@@]2(O)[C@H](O)[C@H](O)[C@H](O)C[C@H]2N1Cc1ccc(C(C)(C)C)cc1` was tested, and the inhibition was 10.6% (inactive).
In the case of `CS(=O)(=O)N(CC(=O)N1CCN(c2ccc(F)cc2)CC1)C1CCCCC1`, the inhibition is reported as -2.79% (inactive).
In the case of `C=CCC[C@H](Cc1ccc(F)cc1)C(=O)OC[C@@H](NC(=O)[C@@H](CC=C)CC(=O)N[C@H](CO)Cc1ccccc1)C(C)(C)C`, the inhibition is reported as 40.6% (active).
In the case of `OCCNc1nc(Nc2ccc(Cl)c(Cl)c2)nc2ccccc12`, the inhibition is reported as 24.2% (inactive).
For `O=C(NCC1CC1)c1onc(CSc2ccccc2)c1C(=O)NCC1CC1`, the inhibition was 14.7% (inactive).
For `CCC(C)[C@@H](C(=O)N1CCNCC1)n1cc(CCCCN)nn1` (some centres undefined), the inhibition was -4.43% (inactive).
In the case of `COc1ccc(NC(=O)CN(C)S(=O)(=O)c2ccccc2)cc1OC`, the inhibition is reported as -3.33% (inactive).
With `CCCCCCCCCCOC(=O)Cn1c(COc2cccc(OC)c2)[n+](C)c2ccccc21` the inhibition was 65.3% (active).
In the case of `Cc1ccc(NC(=O)CN(C)C(=O)Cn2nnc(-c3ccccc3)n2)cc1`, the inhibition is reported as 8.51% (inactive).
With `CN1C(=O)/C(=C/c2ccco2)SC1=Nc1cccc(C(=O)O)c1` the inhibition was 20% (inactive).
`CCN(c1ccc2c(c1)OCO2)S(=O)(=O)c1cc(Br)cc2c1N(C(=O)C1CC1)CC2` was tested, and the inhibition was 21.5% (inactive).
`Cc1cc(C)c(NC(=O)C[N+](C)(C)CC(O)COc2cccc3ccccc23)c(C)c1` (centres undefined) was tested, and the inhibition was 12.4% (inactive).
In the case of `CCCCn1c(N)c(N(CC(C)C)C(=O)c2cccc(S(=O)(=O)N3CCN(C(C)=O)CC3)c2)c(=O)[nH]c1=O`, the inhibition is reported as 6.93% (inactive).
In the case of `CCOC(=O)N1CCC(c2cc(=O)n(-c3ccccc3)[nH]2)CC1`, the inhibition is reported as 86.7% (active).
For `Cc1ccc2nc(N3C(=O)C(O)=C(C(=O)c4ccco4)C3c3cccc(O)c3)sc2c1` (centres undefined), the inhibition was 9.5% (inactive).
For `CCCCN(CC)CCNC(=O)c1[nH]c(C)c(C(C)=O)c1C`, the inhibition was 2.1% (inactive).
With `COc1ccccc1N1CCN(C(=O)CSc2ncnc3c2cnn3-c2ccc(C)c(C)c2)CC1` the inhibition was -2.97% (inactive).
With `C(=N/Nc1cc(N2CCOCC2)nc(N2CCOCC2)n1)/c1ccccc1` the inhibition was 76.5% (active).
For `CCCC[C@@H]1CN=C(N)N1CCc1cccc(F)c1`, the inhibition was 4.48% (inactive).
With `CCC(=O)Nc1ccc2nn(-c3ccc(F)cc3)nc2c1` the inhibition was 17.5% (inactive).
In the case of `COCCNc1nc(-n2nc(C)cc2C)nc2sc3c(c12)CCCC3`, the inhibition is reported as 8.1% (inactive).
With `COc1ccc(-c2cc(C(=O)N/N=C/c3cccnc3)c3ccccc3n2)c(OC)c1` the inhibition was 4.65% (inactive).
`O=C1NNC(c2ccccc2)=N/C1=C\c1ccc(Cl)cc1` was tested, and the inhibition was 50.6% (active).
For `CC1CC(C)(C)NC(=S)N1CCC(=O)N1CCN(Cc2ccccc2)CC1` (centres undefined), the inhibition was -1.32% (inactive).
For `C#CCOCCOCCOCCNc1nc(N2CCN(C(=O)[C@H](CCC(=O)O)n3cc(C(N)CO)nn3)CC2)nc(N2CCN(C(=O)[C@H](CCCCN)n3cc(C(N)[C@H](C)CC)nn3)CC2)n1` (some centres undefined), the inhibition was 20.3% (inactive).
For `C#CCOCCOCCOCCNc1nc(N2CCN(C(=O)CCCCCCCCCCNC(=O)[C@H]([C@@H](C)CC)n3cc(CCCCN=C(N)N)nn3)CC2)nc(N2CCN(C(=O)CCCCCCCCCCNC(=O)[C@H](CO)n3cc(CCCSC)nn3)CC2)n1`, the inhibition was 59.2% (active).
For `CC1CCC2(CC1)NC(=O)N(CC(=O)c1ccc3c(c1)OCO3)C2=O` (centres undefined), the inhibition was -10.1% (inactive).
For `O=C(c1cnccn1)N1CCN(S(=O)(=O)c2cccc(Cl)c2)CC1`, the inhibition was -4.31% (inactive).
With `Cc1cc(C)n(-c2nc(SCC(=O)N3CCCC3)c3c4c(sc3n2)CCCC4)n1` the inhibition was 43.6% (active).
In the case of `CC(=O)OC(COc1ccc(F)cc1)Cn1cnc2ccccc21` (centres undefined), the inhibition is reported as 17.3% (inactive).
In the case of `COc1cccc(S(=O)(=O)NCc2ccc(C(=O)NCc3ccccn3)cc2)c1`, the inhibition is reported as 4.94% (inactive).
`C=CCNC(=O)c1ccccc1SCc1c(C)noc1C` was tested, and the inhibition was -5.84% (inactive).
For `COc1ccc(S(=O)(=O)N(C)C)cc1NC(=O)CSc1ncccn1`, the inhibition was -1.98% (inactive).
`CCOC(=O)CN1CCC(c2ccccc2)CC1` was tested, and the inhibition was -14.9% (inactive).
In the case of `CC(C)n1cnc2c(NCc3ccccc3)cc(N[C@@H](CO)Cc3ccccc3)cc21`, the inhibition is reported as 94.5% (active).
`COC(=O)CCCCCN1C(=O)NC(c2ccc(-c3ccccc3)cc2)C(C(=O)OCc2ccccc2)=C1C` (centres undefined) was tested, and the inhibition was 19.3% (inactive).
`CCc1nc(C)cn1S(=O)(=O)c1cc([N+](=O)[O-])ccc1Cl` was tested, and the inhibition was 2.1% (inactive).
In the case of `CN1CCN(/N=C2/C(=O)Nc3ccc([N+](=O)[O-])cc32)CC1`, the inhibition is reported as -6.13% (inactive).
`CC(=O)c1c(C)[nH]c(C(=O)OCC(=O)NCCC(C)C)c1C` was tested, and the inhibition was -7.2% (inactive).
In the case of `COC(=O)c1ccc(N2CCOCC2)c(NC(=O)c2ccc(Br)o2)c1`, the inhibition is reported as -17.7% (inactive).
For `COc1ccc(N2CCN(CCNC(=O)c3nnc(Cc4c(F)cccc4Cl)o3)CC2)cc1`, the inhibition was -8.42% (inactive).
In the case of `COc1cccc(NC(=O)CSc2nccn(-c3ccc4c(c3)OCCO4)c2=O)c1`, the inhibition is reported as 5.15% (inactive).
With `C#CCOCCOCCOCCNc1nc(N2CCN(C(=O)CCCCCCCCCCNC(=O)[C@H](CCCCN)n3cc(C)nn3)CC2)nc(N2CCN(C(=O)CCCCCCCCCCNC(=O)[C@H](CO)n3cc(CCCSC)nn3)CC2)n1` the inhibition was 59.7% (active).
With `COc1ccc(-n2nc3c(N4CCC(C(=O)NCc5ccccc5)CC4)nnc(C)c3c2C)cc1` the inhibition was 7.29% (inactive).
For `CCC(=O)c1ccc(OCC(=O)Nc2ccc(N3CCCCC3)cc2)cc1`, the inhibition was -8.58% (inactive).
For `CCOc1ccc(CNC(=O)C2CCCN(c3nnc(C)c4c(C)n(-c5ccccc5)nc34)C2)cc1` (centres undefined), the inhibition was 23.8% (inactive).
For `Cn1c(=O)c2c(nc(N3CCOCC3)n2CCNC2=NCCC2)n(C)c1=O`, the inhibition was 9.61% (inactive).
For `Cc1ccc(-n2[nH]c(C)c(/C=N/NC(=O)c3cccc([N+](=O)[O-])c3)c2=O)cc1C`, the inhibition was 25.4% (inactive).
With `CCOC(=O)Cc1cc(=O)[nH]c(/N=C(\N)Nc2ccc(OC)cc2)n1` the inhibition was -3.54% (inactive).
For `Cc1[nH][nH]c(=O)c1C(c1ccc(-c2ccc(Cl)cc2)o1)c1c(C)[nH][nH]c1=O`, the inhibition was 85.8% (active).
With `CCOC(=O)c1cnc(SC)nc1Sc1ccc(Cl)cc1Cl` the inhibition was 14% (inactive).
For `O=C(C1CCN(c2nnc(-n3cccc3)s2)CC1)N1CCc2ccccc2C1`, the inhibition was 6.9% (inactive).
With `CCOC(=O)C1CCN(C(=O)c2ccccc2N(C)S(=O)(=O)c2ccccc2)CC1` the inhibition was 2.95% (inactive).
`COc1cccc(C(=O)NCCS(=O)(=O)NCC2CCCO2)c1` (centres undefined) was tested, and the inhibition was -2.68% (inactive).
`CCOC(=O)c1ccc(Nc2cc3ccccc3c(=O)[nH]2)cc1` was tested, and the inhibition was 92.5% (active).
`Cc1ccc(C(C)C)c(OCc2nnc(SCC(=O)Nc3nccs3)n2C)c1` was tested, and the inhibition was 11.4% (inactive).
For `O=C1CN(C(=O)COC(=O)/C=C/c2ccc(F)cc2)c2ccccc2N1`, the inhibition was 5.3% (inactive).
In the case of `Cc1cc(C)c(NC(=S)N2CCCC2C(=O)O)c(C)c1` (centres undefined), the inhibition is reported as -0.801% (inactive).
With `CCNC(=O)COC(=O)CCNC(=O)c1cccc(C)c1` the inhibition was -4.69% (inactive).
